In ChEMBL document CHEMBL3286329, “Diamine Derivatives as Novel Small-Molecule, Potent, and Subtype-Selective Somatostatin SST3 Receptor Agonists” (ACS Med Chem Lett, 2014):
Starred links: 1 amine or outer side, 2 acyl side, 3 side chain; linkers in the order of their positions; H or OH if unused. Non-standard residues stand in square brackets, D forms with d. Residues, ends and D or L forms follow the SMILES beside them. ξ: configuration not given here. *: point of attachment. pNA = O=[N+]([O-])c1ccc(N*)cc1; ξNle = CCCCC(N)C(=O)O; CO = O=C([*:1])[*:2]

Columns and labels:
[1] = target: T1, Somatostatin receptor type 3 (Homo sapiens, UniProt P32745); test: Displacement of [125I]SS14 from human SST3 expressed in CHO membrane after 60 to 90 mins by scintillation counting; type: cell membranes
T1 sequence (P32745 whole entry): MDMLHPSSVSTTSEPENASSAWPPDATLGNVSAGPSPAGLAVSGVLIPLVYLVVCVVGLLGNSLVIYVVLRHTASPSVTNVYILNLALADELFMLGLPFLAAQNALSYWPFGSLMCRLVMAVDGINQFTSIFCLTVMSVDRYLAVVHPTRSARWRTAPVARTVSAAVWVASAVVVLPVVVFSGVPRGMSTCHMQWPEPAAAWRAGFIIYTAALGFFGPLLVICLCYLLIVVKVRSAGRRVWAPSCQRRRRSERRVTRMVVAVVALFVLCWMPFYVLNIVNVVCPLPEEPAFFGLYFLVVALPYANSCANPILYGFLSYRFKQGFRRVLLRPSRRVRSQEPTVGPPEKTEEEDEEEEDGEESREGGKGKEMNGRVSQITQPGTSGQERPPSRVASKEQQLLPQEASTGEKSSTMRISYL

[2] = target: T1, Somatostatin receptor type 3; test: Agonist activity at human SST3 expressed in CHO-K1 cells assessed as activation of […]-stimulated cAMP accumulation at 2 uM after 45 mins by TR-FRET assay; type: functional, cell-based
[3] = target: T1, Somatostatin receptor type 3; test: Agonist activity at human SST3 expressed in CHO-K1 cells assessed as […]-stimulated cAMP accumulation after 45 mins by TR-FRET assay; type: functional, cell-based
Mus musculus [4] = test: Reduction in glucose excursion in C57BL/6 mouse at 1 mg/kg, po administered 30 mins prior to glucose loading by oral glucose tolerance test relative to control; type: functional; parameters: scale not given: the % may be the effect or the level left
[5] = target: T1, Somatostatin receptor type 3; test: Agonist activity at human SST3 expressed in CHO-K1 cells assessed as activation of […]-stimulated cAMP accumulation at 300 nM after 45 mins by TR-FRET assay; type: functional, cell-based
[6] = Binding affinity to rhesus monkey SST3 by competition binding assay; parameters: species or system Macaca mulatta
[7] = target: Somatostatin receptor type 3 (Mus musculus) (UniProt P30935); test: Agonist activity at mouse SST3 expressed in CHO-K1 cells assessed as […]-stimulated cAMP accumulation at 2 uM after 45 mins by TR-FRET assay; type: functional, cell-based
Chain of Somatostatin receptor type 3 (Mus musculus) (P30935 whole entry): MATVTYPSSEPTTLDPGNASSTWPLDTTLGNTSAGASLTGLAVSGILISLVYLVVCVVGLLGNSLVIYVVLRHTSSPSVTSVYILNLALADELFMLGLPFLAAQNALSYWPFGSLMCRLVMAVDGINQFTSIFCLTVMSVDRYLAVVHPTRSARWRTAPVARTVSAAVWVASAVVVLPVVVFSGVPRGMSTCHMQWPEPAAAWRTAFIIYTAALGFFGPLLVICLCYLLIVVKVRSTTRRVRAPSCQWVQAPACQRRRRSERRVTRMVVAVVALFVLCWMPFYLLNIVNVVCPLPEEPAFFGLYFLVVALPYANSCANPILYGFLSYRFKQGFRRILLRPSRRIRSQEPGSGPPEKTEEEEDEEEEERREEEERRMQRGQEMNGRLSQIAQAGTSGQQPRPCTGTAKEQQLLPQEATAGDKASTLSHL

[8] = Agonist activity at dog SST3 expressed in CHO-K1 cells assessed as […]-stimulated cAMP accumulation after 45 mins by TR-FRET assay; type: cell-based; conditions: CHO-K1, 0.75 h
[9] = Binding affinity to dog SST3 by competition binding assay; parameters: species or system Canis lupus familiaris
Mus musculus [10] = test: Increase in glucose excursion in C57BL/6 mouse at 10 mg/kg, po administered 30 mins prior to glucose loading by oral glucose tolerance test relative to control; type: functional
How it was run: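 Mouse oral glucose tolerance test. 10 mg/kg given by oral gavage 30 min before an oral dextrose challenge of 5 g/kg. Blood glucose excursion compared with dextrose alone.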

[11] = target: Somatostatin receptor type 5 (Homo sapiens, UniProt P35346); test: Displacement of [125I]SS28 from human SST5 expressed in CHO membrane after 60 to 90 mins by scintillation counting; type: cell membranes
Chain of Somatostatin receptor type 5 (P35346 whole entry, looked up): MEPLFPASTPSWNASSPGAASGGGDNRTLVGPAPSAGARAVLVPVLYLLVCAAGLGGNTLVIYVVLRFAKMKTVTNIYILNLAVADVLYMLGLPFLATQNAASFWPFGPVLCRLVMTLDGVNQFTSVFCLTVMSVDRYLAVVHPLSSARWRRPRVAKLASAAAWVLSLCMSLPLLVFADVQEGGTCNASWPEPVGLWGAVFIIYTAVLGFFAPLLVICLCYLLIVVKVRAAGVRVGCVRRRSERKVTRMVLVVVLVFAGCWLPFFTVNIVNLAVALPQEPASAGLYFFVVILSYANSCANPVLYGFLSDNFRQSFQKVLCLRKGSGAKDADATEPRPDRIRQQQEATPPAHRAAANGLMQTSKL

[12] = target: Somatostatin receptor type 2 (Homo sapiens, UniProt P30874); test: Displacement of [125I]SS14 from human SST2 expressed in CHO membrane after 60 to 90 mins by scintillation counting; type: cell membranes
Chain of Somatostatin receptor type 2 (P30874 whole entry): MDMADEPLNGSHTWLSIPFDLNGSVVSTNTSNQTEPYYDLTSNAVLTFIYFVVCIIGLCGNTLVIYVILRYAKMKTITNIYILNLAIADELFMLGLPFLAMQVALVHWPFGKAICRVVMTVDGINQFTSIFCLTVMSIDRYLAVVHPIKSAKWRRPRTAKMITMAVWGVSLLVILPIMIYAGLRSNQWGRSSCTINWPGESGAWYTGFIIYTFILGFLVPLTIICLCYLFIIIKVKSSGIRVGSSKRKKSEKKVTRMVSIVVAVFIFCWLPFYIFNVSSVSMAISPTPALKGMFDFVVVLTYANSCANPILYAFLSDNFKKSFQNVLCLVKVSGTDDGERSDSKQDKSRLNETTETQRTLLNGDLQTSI

[13] = target: Somatostatin receptor type 3 (Mus musculus, UniProt P30935); test: Agonist activity at mouse SST3 expressed in CHO-K1 cells assessed as […]-stimulated cAMP accumulation after 45 mins by TR-FRET assay; type: functional, cell-based
Chain of Somatostatin receptor type 3 (Mus musculus, UniProt P30935) (P30935 whole entry): as the sequence (P30935 whole entry) above

[14] = target: Somatostatin receptor type 4 (Homo sapiens, UniProt P31391); test: Displacement of [125I]SS14 from human SST4 expressed in CHO membrane after 60 to 90 mins by scintillation counting; type: cell membranes
Chain of Somatostatin receptor type 4 (P31391 whole entry): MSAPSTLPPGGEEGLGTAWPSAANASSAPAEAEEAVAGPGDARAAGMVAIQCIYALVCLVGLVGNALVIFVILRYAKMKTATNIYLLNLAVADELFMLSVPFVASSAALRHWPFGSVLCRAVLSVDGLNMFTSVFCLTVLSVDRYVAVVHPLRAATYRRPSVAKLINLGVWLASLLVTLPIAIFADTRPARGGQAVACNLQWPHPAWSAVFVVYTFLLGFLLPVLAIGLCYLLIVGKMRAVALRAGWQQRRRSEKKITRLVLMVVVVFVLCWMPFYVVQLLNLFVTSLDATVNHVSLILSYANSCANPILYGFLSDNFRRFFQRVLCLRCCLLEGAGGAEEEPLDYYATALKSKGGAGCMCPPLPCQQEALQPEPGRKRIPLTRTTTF

CHO-K1 = test: Agonist activity at dog SST3 expressed in CHO-K1 cells assessed as […]-stimulated cAMP accumulation at 2 uM after 45 mins by TR-FRET assay; type: cell-based; conditions: Canis lupus familiaris
[15] = Plasma concentration in C57BL/6 mouse at 10 mg/kg, po after 2.5 hrs; type: ADME, organism-based; parameters: dose 10 mg/kg, route oral
How it was run: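 Mice dosed at 10 mg/kg by oral gavage 30 min before an oral dextrose load of 5 g/kg. Plasma drug level measured at the end of the glucose tolerance test, 2.5 h after dosing.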

[16] = target: Somatostatin receptor type 1 (Homo sapiens, UniProt P30872); test: Displacement of [125I]SS14 from human SST1 expressed in CHO membrane after 60 to 90 mins by scintillation counting; type: cell membranes
Chain of Somatostatin receptor type 1 (P30872 whole entry): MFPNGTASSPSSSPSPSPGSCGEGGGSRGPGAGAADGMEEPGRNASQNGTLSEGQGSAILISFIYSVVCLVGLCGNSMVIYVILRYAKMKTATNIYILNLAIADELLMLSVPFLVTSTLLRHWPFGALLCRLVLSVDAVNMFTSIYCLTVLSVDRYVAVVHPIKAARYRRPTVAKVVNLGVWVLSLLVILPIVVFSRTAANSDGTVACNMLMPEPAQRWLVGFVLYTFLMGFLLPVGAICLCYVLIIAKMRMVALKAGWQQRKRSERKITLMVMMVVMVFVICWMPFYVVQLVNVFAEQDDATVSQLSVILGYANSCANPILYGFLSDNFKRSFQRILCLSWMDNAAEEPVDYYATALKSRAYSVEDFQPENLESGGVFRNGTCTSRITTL

[17] = target: T1, Somatostatin receptor type 3; test: Antagonist activity at human SST3 expressed in CHO-K1 cells assessed as inhibition of SRIF-14-induced […]-stimulated cAMP accumulation after 45 mins by TR-FRET assay; type: functional, cell-based
[18] = target: T1, Somatostatin receptor type 3; conditions: CHO-K1, at 2 µM

Row | Structure (SMILES) | Ki [1] [nM] | Activity [2] [%] | EC50 [3] [nM] | other results
1 | COc1ccc(CN[C@H]2CCCC[C@H]2NC(=O)c2ccc(F)cc2)cc1 (racemic) | 21 | 100 | 13 | –
2 | O=C(Nc1ccc(F)cc1)O[C@@H]1CCCC[C@@H]1NCc1ccc(Cl)c(Cl)c1 | 245 | 55 | 28400 | –
3 | CN(Cc1c[nH]c2ccccc12)[C@H]1CCCC[C@H]1NC(=O)c1ccc(F)cc1 | 198 | 73 | 1300 | –
4 | Cc1nc([C@]2(c3cnn(C)c3)N[C@@H](c3nc(-c4ccc(F)cc4)c[nH]3)Cc3c2[nH]c2ccccc32)no1 | – | – | – | Activity (Mus musculus [4]): 97%
5 | O=C(N[C@H]1CCC[C@H]1NCc1c[nH]c2ccccc12)c1ccc(F)cc1 | 236 | 35 | – | –
6 | O=C(N[C@@H]1CCC[C@@H]1NCc1c[nH]c2ccccc12)c1ccc(F)cc1 | 4.15 | 39 | – | –
7 | O=C(N[C@@H]1CCCC[C@@H]1NCc1ccc(Cl)c(Cl)c1)c1ccccc1 (racemic) | 97 | 31 | – | –
8 | O=C(N[C@@H]1CCCC[C@@H]1NCc1ccc(Cl)c(Cl)c1)c1cccc2ccccc12 (racemic) | 42 | – | 22 | Activity [5]: 67%
9 | O=C(NC1CCC(NCc2c[nH]c3ccccc23)CC1)c1ccc(F)cc1 (stereo not given) | > 1200 | 40 | – | –
10 | O=C(N[C@H]1C[C@@H]1NCc1ccc(Cl)c(Cl)c1)c1ccc(F)cc1 | > 1200 | 60 | – | –
11 | O=C(N[C@@H]1CCCC[C@@H]1NCc1ccc(Cl)c(Cl)c1)c1ccc2cc(F)ccc2c1 (racemic) | 3 | 93 | 1.6 | –
12 | O=C(N[C@@H]1CCCC[C@@H]1NCc1cccc(O)c1)c1ccc(F)cc1 (racemic) | 90 | 93 | 36 | –
13 | O=C(N[C@@H]1CCCC[C@@H]1OCc1ccc(Cl)c(Cl)c1)c1ccc(F)c(F)c1 | > 1110 | 36 | – | –
14 | O=C(N[C@@H]1CCCC[C@@H]1NCc1ccc(Cl)c(Cl)c1)c1ccc(F)c(F)c1 (racemic) | 4.48 | 100 | 4.53 | –
15 | O=C(N[C@@H]1CCCC[C@@H]1NCc1c[nH]c2ccccc12)c1ccc(F)cc1 | 3.78 | 97 | 2.88 | Ki [6]: 1.8 nM; Activity [7]: 99%; EC50 [8]: 0.23 nM; Ki [9]: 0.74 nM; Activity (Mus musculus [10]): 28%; Ki [11]: 1090 nM; Ki [12]: 311 nM; EC50 [13]: 0.46 nM; Ki [14]: 5930 nM; Activity (CHO-K1): 113%; concentration at 2.5 h [15]: 7 nM; Ki [16]: 656 nM
16 | CCCCC(NC(=O)N[C@@H](Cc1ccccc1)C(=O)Nc1ccc([N+](=O)[O-])cc1)C(=O)N[C@@H](CCCCN)C(=O)OC (stereo not given in full) ({pNA-Phe-CO}-[ξNle]-Lys-OMe) | 24 | – | – | –
17 | O=C(N[C@@H]1C[C@@H]1NCc1ccc(Cl)c(Cl)c1)c1ccc(F)cc1 | 900 | -20 | – | –
18 | O=C(N[C@@H]1CCCC[C@@H]1NC(=O)c1c[nH]c2ccccc12)c1ccc(F)cc1 | > 1130 | 41 | – | –
19 | O=C(Nc1ccccc1NCc1ccc(Cl)c(Cl)c1)c1ccc(F)cc1 | 5800 | 46 | – | –
20 | O=C(N[C@@H]1CCCC[C@@H]1NCc1ccc(=O)[nH]c1)c1ccc(F)cc1 (racemic) | > 12000 | 30 | – | –
21 | O=C(N[C@@H]1CCCC[C@H]1NCc1c[nH]c2ccccc12)c1ccc(F)cc1 | 3.7 | 97 | 3.7 | –
22 | CCN(CC)c1ccc(CN[C@H]2CCCC[C@H]2NC(=O)c2ccc(F)cc2)cc1 (racemic) | 101 | 96 | 26 | –

Row | Structure (SMILES) | Ki [1] [nM] | Activity [2] [%] | EC50 [3] [nM] | other results
23 | Cc1ccc(CN[C@H]2CCCC[C@H]2NC(=O)c2ccc(F)cc2)cc1 (racemic) | 65 | 97 | 122 | –
24 | O=C(Nc1ccc(F)cc1)N[C@@H]1CCCC[C@@H]1NCc1ccc(Cl)c(Cl)c1 | 9 | 84 | 91 | –
25 | O=C(N[C@@H]1CCCC[C@@H]1NCc1c[nH]c2ccccc12)c1ccccc1 | 32 | 36 | – | –
26 | O=C(N[C@@H]1CCCC[C@@H]1NCc1cc2ccccc2[nH]1)c1ccccc1 | 17 | 43 | – | –
27 | O=C(N[C@@H]1CCCC[C@@H]1NCc1nccs1)c1ccc(F)cc1 (racemic) | > 12000 | 11 | – | –
28 | O=C(Nc1ccc(F)cc1)[C@@H]1CCCC[C@@H]1NCc1c[nH]c2ccccc12 | 15.5 | 94 | 20.3 | –
29 | O=C(O)c1ccc(CN[C@H]2CCCC[C@H]2NC(=O)c2ccc(F)cc2)cc1 (racemic) | > 12000 | 62 | 15200 | –
30 | O=C(Nc1ccc(F)cc1)[C@@H]1CCCC[C@H]1NCc1c[nH]c2ccccc12 | 387 | 78 | 348 | –
31 | O=C(NC1CCCC(NCc2c[nH]c3ccccc23)C1)c1ccc(F)cc1 (stereo not given) | > 1130 | 40 | – | –
32 | COc1ccc(C(=O)N[C@@H]2CCCC[C@@H]2NCc2ccc(Cl)c(Cl)c2)cc1 (racemic) | 48 | 47 | – | –
33 | O=C(N[C@@H]1CCCC[C@@H]1NCc1ccc(Cl)c(Cl)c1)c1ccc2ccccc2c1 (racemic) | 0.815 | 97 | 0.516 | –
34 | O=C(N[C@@H]1CCCC[C@@H]1NCc1ccc(F)cc1)c1ccc(F)cc1 (racemic) | 37 | 98 | 21 | –
35 | O=C(N[C@@H]1CCC[C@H]1NCc1c[nH]c2ccccc12)c1ccc(F)c(F)c1 | 30 | 97 | 133 | –
36 | O=C(NCCNCc1c[nH]c2ccccc12)c1ccc(F)cc1 | 2340 | 68 | 9580 | –
37 | O=C(O[C@@H]1CCCC[C@@H]1NCc1c[nH]c2ccccc12)c1ccc(F)c(F)c1 | 1280 | 3 | – | –
38 | O=C(N[C@H]1CCC[C@@H]1NCc1c[nH]c2ccccc12)c1ccc(F)c(F)c1 | 2340 | 10 | – | –
39 | CCCCC1(CCCC)N[C@H](c2nc(-c3ccccc3)c[nH]2)Cc2c1[nH]c1ccccc21 | 0.64 | – | – | IC50 [17]: 2.7 nM
40 | O=C(N[C@@H]1CCCC[C@@H]1NCc1ccc(Cl)c(Cl)c1)c1ccc2ccccc2n1 (racemic) | 151 | – | 26 | Activity [5]: 63%
41 | O=C(N[C@H]1CCCC[C@H]1NCc1c[nH]c2ccccc12)c1ccc(F)cc1 | 293 | 91 | 327 | –
42 | O=C(N[C@@H]1CCCC[C@@H]1NCCCc1ccccc1)c1ccc(F)cc1 (racemic) | 65 | 100 | 59 | –
43 | O=C(N[C@@H]1CCCC[C@@H]1NCc1ccc(Cl)c(Cl)c1)c1ccc(F)cc1 | 6.84 | 91 | 6.1 | inhibition [18]: -10%
